Experimental data published in ChEMBL document CHEMBL2010692, “Inhibitory effect of novel S,N-bisphosphonates on some carcinoma cell lines, osteoarthritis, and chronic inflammation” (Eur J Med Chem, 2012).

Key:
Rattus norvegicus [1] = experiment: Antiarthritic activity in complete Freund's adjuvant-induced rat arthritis model assessed as reduction of paw volume in injected paw at 50 mg/kg, sc qd for 28 days; type: functional; conditions: 672 h, route subcutaneous
Outline: (§1)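 Rat adjuvant-induced polyarthritis. Compounds were dissolved or suspended in sterile saline, sonicated as needed, brought to pH 7.0 with NaOH, and kept as frozen aliquots, fresh each dosing day. Dosing was sc once daily for 28 days, by body weight. The arthritic control group got vehicle sc. Injected and noninjected hindpaw volumes were measured on day 28 by mercury displacement plethysmography and expressed as % inhibition.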

Rattus norvegicus [2] = experiment: Antiarthritic activity in complete Freund's adjuvant-induced rat arthritis model assessed as reduction of paw volume in injected paw at 30 mg/kg, sc qd for 28 days; type: functional; conditions: 672 h, route subcutaneous; outline: as §1
Rattus norvegicus [3] = experiment: Antiarthritic activity in complete Freund's adjuvant-induced rat arthritis model assessed as reduction of paw volume in injected paw at 20 mg/kg, sc qd for 28 days; type: functional; conditions: 672 h, route subcutaneous; outline: as §1
Rattus norvegicus [4] = experiment: Antiarthritic activity in complete Freund's adjuvant-induced rat arthritis model assessed as reduction of paw volume in injected paw at 10 mg/kg, sc qd for 28 days; type: functional; conditions: 672 h, route subcutaneous; outline: as §1
Rattus norvegicus [5] = experiment: Antiarthritic activity in complete Freund's adjuvant-induced rat arthritis model assessed as reduction of paw volume in non-injected paw at 50 mg/kg, sc qd for 28 days; type: functional; conditions: 672 h, route subcutaneous; outline: as §1
Rattus norvegicus [6] = experiment: Antiarthritic activity in complete Freund's adjuvant-induced rat arthritis model assessed as reduction of paw volume in non-injected paw at 30 mg/kg, sc qd for 28 days; type: functional; conditions: 672 h, route subcutaneous; outline: as §1
Rattus norvegicus [7] = experiment: Antiarthritic activity in complete Freund's adjuvant-induced rat arthritis model assessed as reduction of paw volume in non-injected paw at 20 mg/kg, sc qd for 28 days; type: functional; conditions: 672 h, route subcutaneous; outline: as §1
Rattus norvegicus [8] = experiment: Antiarthritic activity in complete Freund's adjuvant-induced rat arthritis model assessed as reduction of paw volume in non-injected paw at 10 mg/kg, sc qd for 28 days; type: functional; conditions: 672 h, route subcutaneous; outline: as §1
Mus musculus [9] = experiment: Antiinflammatory activity in methylated bovine serum albumin sensitized delayed-type hypersensitivity granuloma mouse model assessed as reduction of granuloma dry weight at 100 mg/kg, sc qd for 9 days; type: functional; conditions: 216 h, route subcutaneous
Outline: (§2)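 Groups of 10 female mice (25 g) were sensitized sc over the inguinal lymph node with mBSA emulsion in saline, Freund's incomplete adjuvant and dextran. Three weeks later, two 6-mm hydroxyapatite discs soaked in mBSA (30 mg/mL saline) were implanted sc in the dorsum. Compounds at pH 7.4 were given sc into the scruff at 0.1 mL/10 g, daily from implantation to day 9. Granuloma wet and dry weights were recorded as % inhibition.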

Mus musculus [10] = experiment: Antiinflammatory activity in methylated bovine serum albumin sensitized delayed-type hypersensitivity granuloma mouse model assessed as reduction of granuloma dry weight at 60 mg/kg, sc qd for 9 days; type: functional; conditions: 216 h, route subcutaneous; outline: as §2
Mus musculus [11] = experiment: Antiinflammatory activity in methylated bovine serum albumin sensitized delayed-type hypersensitivity granuloma mouse model assessed as reduction of granuloma dry weight at 25 mg/kg, sc qd for 9 days; type: functional; conditions: 216 h, route subcutaneous; outline: as §2
Mus musculus [12] = experiment: Antiinflammatory activity in methylated bovine serum albumin sensitized delayed-type hypersensitivity granuloma mouse model assessed as reduction of granuloma wet weight at 100 mg/kg, sc qd for 9 days; type: functional; conditions: 216 h, route subcutaneous; outline: as §2
Mus musculus [13] = experiment: Antiinflammatory activity in methylated bovine serum albumin sensitized delayed-type hypersensitivity granuloma mouse model assessed as reduction of granuloma wet weight at 60 mg/kg, sc qd for 9 days; type: functional; conditions: 216 h, route subcutaneous; outline: as §2
Mus musculus [14] = experiment: Antiinflammatory activity in methylated bovine serum albumin sensitized delayed-type hypersensitivity granuloma mouse model assessed as reduction of granuloma wet weight at 25 mg/kg, sc qd for 9 days; type: functional; conditions: 216 h, route subcutaneous; outline: as §2
Mus musculus [15] = experiment: Toxicity in albino mouse assessed as mortality at 500 to 1000 mg/kg, […] after 24 hrs; type: organism-based; parameters: dose 500-1000 mg/kg; conditions: in vivo
Outline: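 Albino mice (20-25 g) were split into 6 groups of 8. Compounds were given at 500, 750 and 1000 mg/kg; controls received buffer only. Toxic symptoms, mortality and postmortem findings were recorded 24 h after administration. LD50 was calculated by the Dm − Σ(z×d)/n formula.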

Mus musculus [16] = experiment: Toxicity in albino mouse assessed as toxic symptoms at 500 to 1000 mg/kg, ip after 24 hrs; conditions: in vivo
MCF7 = experiment: Cytotoxicity against human MCF7 cells after 48 hrs by SRB assay; type: functional, cell-based; conditions: MCF7, 48 h
Outline: (§3)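 Cells were seeded at 10^4 per well and allowed to attach for 24 h. They were then exposed to four compound concentrations (5, 12.5, 25, 50), each in triplicate wells, for 48 h at 37 °C in 5% CO2. Cells were fixed and stained with sulforhodamine B, washed with acetic acid, and bound dye was recovered in Tris-EDTA pH 7.4 and read on a plate reader. IC50 was taken from survival curves using the triplicate means.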

HeLa = experiment: Cytotoxicity against human HeLa cells after 48 hrs by SRB assay; type: functional, cell-based; outline: as §3
HepG2 = experiment: Cytotoxicity against human HepG2 cells after 48 hrs by SRB assay; type: functional, cell-based; conditions: HepG2, 48 h; outline: as §3
HCT-116 = experiment: Cytotoxicity against human HCT116 cells after 48 hrs by SRB assay; type: functional, cell-based; conditions: HCT-116, 48 h; outline: as §3
Rattus norvegicus [17] = experiment: Antiarthritic activity in complete Freund's adjuvant-induced rat arthritis model assessed as reduction of paw volume in injected paw at 100 mg/kg, sc qd for 28 days; type: functional; conditions: 672 h, route subcutaneous; outline: as §1
Rattus norvegicus [18] = experiment: Antiarthritic activity in complete Freund's adjuvant-induced rat arthritis model assessed as reduction of paw volume in non-injected paw at 100 mg/kg, sc qd for 28 days; type: functional; conditions: 672 h, route subcutaneous; outline: as §1
Mus musculus [19] = experiment: Antiinflammatory activity in methylated bovine serum albumin sensitized delayed-type hypersensitivity granuloma mouse model assessed as reduction of granuloma dry weight at 50 mg/kg, sc qd for 9 days; type: functional; conditions: 216 h, route subcutaneous; outline: as §2
Mus musculus [20] = experiment: Antiinflammatory activity in methylated bovine serum albumin sensitized delayed-type hypersensitivity granuloma mouse model assessed as reduction of granuloma wet weight at 50 mg/kg, sc qd for 9 days; type: functional; conditions: 216 h, route subcutaneous; outline: as §2

Row | SMILES | inhibition in vivo at 50 mg/kg (Rattus norvegicus [1]) [%] | inhibition in vivo at 30 mg/kg (Rattus norvegicus [2]) [%] | inhibition in vivo at 20 mg/kg (Rattus norvegicus [3]) [%] | inhibition in vivo at 10 mg/kg (Rattus norvegicus [4]) [%] | inhibition in vivo at 50 mg/kg (Rattus norvegicus [5]) [%] | inhibition in vivo at 30 mg/kg (Rattus norvegicus [6]) [%] | inhibition in vivo at 20 mg/kg (Rattus norvegicus [7]) [%] | inhibition in vivo at 10 mg/kg (Rattus norvegicus [8]) [%] | inhibition in vivo at 100 mg/kg (Mus musculus [9]) [%] | inhibition in vivo at 60 mg/kg (Mus musculus [10]) [%] | inhibition in vivo at 25 mg/kg (Mus musculus [11]) [%] | inhibition in vivo at 100 mg/kg (Mus musculus [12]) [%] | inhibition in vivo at 60 mg/kg (Mus musculus [13]) [%] | inhibition in vivo at 25 mg/kg (Mus musculus [14]) [%] | also measured
1 | CCOP(=O)(OCC)C1=C(S)c2ccccc2N(C)P1(=O)OCC (centres undefined) | 37 | 35 | 27 | 18 | 76 | 73 | 60 | 66 | 55 | 53 | 50 | 50 | 48 | 33 | Activity (Mus musculus [15]): Non-toxic; Activity (Mus musculus [16]): Non-toxic
2 | CCOP(=O)(OCC)C1(P(=O)(OCC)OCC)Nc2ccccc2C1=S | 15 | 11 | 7 | 5 | 64 | 58 | 60 | 48 | 46 | 42 | 30 | 44 | 31 | 24 | 
3 | CCOP(=O)(OCC)C1(P(=O)(OCC)OCC)C(=S)c2ccccc2N1C | 30 | 32 | 23 | 15 | 68 | 70 | 55 | 45 | 48 | 45 | 36 | 38 | 45 | 33 | IC50 (MCF7): 16.5 µM; IC50 (HeLa): 15.2 µM; IC50 (HepG2): 14.7 µM; IC50 (HCT-116): 8.27 µM; Activity (Mus musculus [15]): Non-toxic; Activity (Mus musculus [16]): Non-toxic
4 | CCOP1(=O)Nc2ccccc2C(S)=C1P(=O)(OCC)OCC (centres undefined) | 25 | 14 | 10 | < 5 | 75 | 68 | 56 | 66 | 50 | 42 | 38 | 51 | 44 | 33 | 
5 | CN1c2ccccc2C(=S)C1(P(=O)(O)O)P(=O)(O)O | < 5 |  |  |  | 18 |  |  |  | 32 |  |  | 25 |  |  | inhibition in vivo at 100 mg/kg (Rattus norvegicus [17]): 13%; inhibition in vivo at 100 mg/kg (Rattus norvegicus [18]): 27%; inhibition in vivo at 50 mg/kg (Mus musculus [19]): 16%; inhibition in vivo at 50 mg/kg (Mus musculus [20]): 15%
6 | CCOP(=O)(OCC)C1(P(=O)(OCC)OCC)C(=S)c2ccccc2N=C1c1ccccc1 | 28 | 30 | 12 | < 5 | 70 | 68 | 60 | 40 | 48 | 32 | 22 | 43 | 35 | 13 | IC50 (MCF7): 15.6 µM; IC50 (HeLa): 27.1 µM; IC50 (HepG2): 20.4 µM; IC50 (HCT-116): 22.8 µM
7 | CCOP(=O)(OCC)C1(P(=O)(OCC)OCC)C(=S)c2ccccc2N=C1C | 20 | 18 | 23 | < 5 | 66 | 72 | 61 | 38 | 44 | 37 | 24 | 40 | 30 | 20 | 
8 | O=P(O)(O)C1(P(=O)(O)O)C(=S)c2ccccc2N=C1C1CCCCC1 | < 5 |  |  |  | 8 |  |  |  | 36 |  |  | 24 |  |  | inhibition in vivo at 100 mg/kg (Rattus norvegicus [17]): 16%; inhibition in vivo at 100 mg/kg (Rattus norvegicus [18]): 14%; inhibition in vivo at 50 mg/kg (Mus musculus [19]): 28%; inhibition in vivo at 50 mg/kg (Mus musculus [20]): 19%
9 | CC1=Nc2ccc(Br)cc2C(=S)C1(P(=O)(O)O)P(=O)(O)O | < 5 |  |  |  | 12 |  |  |  | 25 |  |  | 13 |  |  | inhibition in vivo at 100 mg/kg (Rattus norvegicus [17]): 21%; inhibition in vivo at 100 mg/kg (Rattus norvegicus [18]): 18%; inhibition in vivo at 50 mg/kg (Mus musculus [19]): 18%; inhibition in vivo at 50 mg/kg (Mus musculus [20]): < 10%
10 | CCOP(=O)(OCC)C1(P(=O)(OCC)OCC)N=C(c2ccc(N(CC)CC)cc2)c2ccccc2C1=S | 24 | 16 | 20 | < 5 | 65 | 52 | 56 | 44 | 44 | 40 | 32 | 34 | 31 | 22 | Activity (Mus musculus [15]): Non-toxic; Activity (Mus musculus [16]): Non-toxic
11 | CCN(CC)c1ccc(C2=NC(P(=O)(O)O)(P(=O)(O)O)C(=S)c3ccccc32)cc1 | < 5 |  |  |  | 10 |  |  |  | 30 |  |  | 23 |  |  | inhibition in vivo at 100 mg/kg (Rattus norvegicus [17]): 18%; inhibition in vivo at 100 mg/kg (Rattus norvegicus [18]): 24%; inhibition in vivo at 50 mg/kg (Mus musculus [19]): 26%; inhibition in vivo at 50 mg/kg (Mus musculus [20]): 16%
12 | CCOP(=O)(OCC)C1(P(=O)(OCC)OCC)N=C(c2ccc(C)cc2)c2ccccc2C1=S |  |  |  |  |  |  |  |  |  |  |  |  |  |  | IC50 (MCF7): 30.4 µM; IC50 (HeLa): 26.7 µM; IC50 (HepG2): 25.2 µM; IC50 (HCT-116): 18.3 µM
13 | O=P(O)(O)C(Cl)(Cl)P(=O)(O)O [CLODRONIC ACID] | 35 | 34 | 28 | 23 | 68 | 62 | 70 | 56 | 48 | 44 | 33 | 44 | 40 | 30 | 
14 | COc1cccc2c1C(=O)c1c(O)c3c(c(O)c1C2=O)C[C@@](O)(C(=O)CO)C[C@@H]3O[C@H]1C[C@H](N)[C@H](O)[C@H](C)O1 [DOXORUBICIN] |  |  |  |  |  |  |  |  |  |  |  |  |  |  | IC50 (HepG2): 5.7 µM; IC50 (HCT-116): 6.86 µM
